Test results reported in ChEMBL document CHEMBL1145100, “Structure-activity relationship of imidazo[1,2-a]pyridines as ligands for detecting beta-amyloid plaques in the brain” (J Med Chem, 2003).

What was measured:
Mus musculus [1] = test: Biodistribution of radioactivity in normal mice (ICR) liver after 6 hours of intravenous injection of [125I]-16(IMPY); assay type: ADME, organism-based; settings: in vivo
Method in brief: (§1)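 Male ICR mice, 2-3 months old, 20-30 g, under ether anesthesia, given 0.15 mL of 0.1% bovine serum albumin solution containing the [125I] tracer into the tail vein. Killed by cardiac excision at set times after injection. Organs removed and weighed, then gamma-counted. % dose per organ computed against diluted aliquots of the injected material.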

Mus musculus [2] = test: Biodistribution of radioactivity in normal mice (ICR) kidney after 2 minutes of intravenous injection of [125I]-16(IMPY); assay type: ADME, organism-based; settings: in vivo; method in brief: as §1
Mus musculus [3] = test: Biodistribution of radioactivity in normal mice (ICR) spleen after 24 hours of intravenous injection of [125I]-16(IMPY); assay type: ADME, organism-based; settings: in vivo; method in brief: as §1
Mus musculus [4] = test: Biodistribution of radioactivity in normal mice blood after 2 minutes of intravenous injection of [125I]-16(IMPY); assay type: ADME, organism-based; settings: in vivo
Method in brief: (§2)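 Male ICR mice (2-3 months old, 20-30 g) under ether anesthesia; 0.15 mL of 0.1% bovine serum albumin solution containing the iodine-125 tracer injected into the tail vein. Mice killed by cardiac excision at set times. Organs removed, weighed and gamma-counted. Percent dose per organ derived against diluted aliquots of the injectate.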

Mus musculus [5] = test: Biodistribution of radioactivity in normal mice (ICR) skin after 6 hours of intravenous injection of [125I]-16(IMPY); assay type: ADME, organism-based, Zone of skin; settings: in vivo; method in brief: as §1
Mus musculus [6] = test: Biodistribution of radioactivity in normal mice (ICR) spleen after 2 minutes of intravenous injection of [125I]-16(IMPY); assay type: ADME, organism-based; settings: in vivo; method in brief: as §1
Mus musculus [7] = test: Biodistribution of radioactivity in normal mice blood after 24 hours of intravenous injection of [125I]-16(IMPY); assay type: ADME, organism-based; settings: in vivo; method in brief: as §2
Mus musculus [8] = test: Biodistribution of radioactivity in normal mice (ICR) kidney after 2 hours of intravenous injection of [125I]-16(IMPY); assay type: ADME, organism-based; settings: in vivo; method in brief: as §1
Mus musculus [9] = test: Biodistribution of radioactivity in normal mice (ICR) heart after 24 hours of intravenous injection of [125I]-16(IMPY); assay type: ADME, organism-based; settings: in vivo; method in brief: as §1
Mus musculus [10] = test: Biodistribution of radioactivity in normal mice (ICR) liver after 2 minutes of intravenous injection of [125I]-16(IMPY); assay type: ADME, organism-based; settings: in vivo; method in brief: as §1
Mus musculus [11] = test: Biodistribution of radioactivity in normal mice (ICR) muscle after 1 hr of intravenous injection of [125I]-16(IMPY); assay type: ADME, organism-based, Muscle tissue; settings: in vivo; method in brief: as §1
Mus musculus [12] = test: Biodistribution of radioactivity in normal mice (ICR) lung after 1 hour of intravenous injection of [125I]-16(IMPY); assay type: ADME, organism-based; settings: in vivo; method in brief: as §1
Mus musculus [13] = test: Biodistribution of radioactivity in normal mice (ICR) liver after 1 hour of intravenous injection of [125I]-16(IMPY); assay type: ADME, organism-based; settings: in vivo; method in brief: as §1
Mus musculus [14] = test: Biodistribution of radioactivity in normal mice (ICR) spleen after 1 hour of intravenous injection of [125I]-16(IMPY); assay type: ADME, organism-based; settings: in vivo; method in brief: as §1
Mus musculus [15] = test: Biodistribution of radioactivity in normal mice (ICR) heart after 6 hours of intravenous injection of [125I]-16(IMPY); assay type: ADME, organism-based; settings: in vivo; method in brief: as §1
Mus musculus [16] = test: Biodistribution of radioactivity in normal mice (ICR) lung after 24 hours of intravenous injection of [125I]-16(IMPY); assay type: ADME, organism-based; settings: in vivo; method in brief: as §1
Mus musculus [17] = test: Biodistribution of radioactivity in normal mice (ICR) muscle after 24 hours of intravenous injection of [125I]-16(IMPY); assay type: ADME, organism-based, Muscle tissue; settings: in vivo; method in brief: as §1
Mus musculus [18] = test: Biodistribution of radioactivity in normal mice (ICR) spleen after 2 hours of intravenous injection of [125I]-16(IMPY); assay type: ADME, organism-based; settings: in vivo; method in brief: as §1
Mus musculus [19] = test: Biodistribution of radioactivity in normal mice (ICR) muscle after 30 minutes of intravenous injection of [125I]-16(IMPY); assay type: ADME, organism-based, Muscle tissue; settings: in vivo, 0.5 h; method in brief: as §1
Mus musculus [20] = test: Biodistribution of radioactivity in normal mice (ICR) spleen after 30 minutes of intravenous injection of [125I]-16(IMPY); assay type: ADME, organism-based; settings: in vivo, 0.5 h; method in brief: as §1
Mus musculus [21] = test: Biodistribution of radioactivity in normal mice (ICR) liver after 30 minutes of intravenous injection of [125I]-16(IMPY); assay type: ADME, organism-based; settings: in vivo, 0.5 h; method in brief: as §1
Mus musculus [22] = test: Biodistribution of radioactivity in normal mice (ICR) kidney after 24 hours of intravenous injection of [125I]-16(IMPY); assay type: ADME, organism-based; settings: in vivo; method in brief: as §1
Mus musculus [23] = test: Biodistribution of radioactivity in normal mice (ICR) brain after 1 hour of intravenous injection of [125I]-16(IMPY); assay type: ADME, organism-based; settings: in vivo; method in brief: as §1
Mus musculus [24] = test: Biodistribution of radioactivity in normal mice (ICR) brain after 2 minutes of intravenous injection of [125I]-16(IMPY); assay type: ADME, organism-based; settings: in vivo; method in brief: as §1
Mus musculus [25] = test: Biodistribution of radioactivity in normal mice (ICR) heart after 2 minutes of intravenous injection of [125I]-16(IMPY); assay type: ADME, organism-based; settings: in vivo; method in brief: as §1
Mus musculus [26] = test: Biodistribution of radioactivity in normal mice blood after 2 hours of intravenous injection of [125I]-16(IMPY); assay type: ADME, organism-based; settings: in vivo; method in brief: as §1
Mus musculus [27] = test: Biodistribution of radioactivity in normal mice (ICR) heart after 30 minutes of intravenous injection of [125I]-16(IMPY); assay type: ADME, organism-based; settings: in vivo, 0.5 h; method in brief: as §1

Dose/organ (Mus musculus [1]): 1.54%
Dose/organ (Mus musculus [2]): 4.75%
Dose/organ (Mus musculus [3]): 0.01%
Dose/organ (Mus musculus [4]): 6.41%
Dose/organ (Mus musculus [5]): 2.19%
Dose/organ (Mus musculus [6]): 0.4%
Dose/organ (Mus musculus [7]): 0.18%
Dose/organ (Mus musculus [8]): 0.53%
Dose/organ (Mus musculus [9]): 0.01%
Dose/organ (Mus musculus [10]): 20.9%
Dose/organ (Mus musculus [11]): 5.03%
Dose/organ (Mus musculus [12]): 0.34%
Dose/organ (Mus musculus [13]): 5.88%
Dose/organ (Mus musculus [14]): 0.08%
Dose/organ (Mus musculus [15]): 0.04%
Dose/organ (Mus musculus [16]): 0.05%
Dose/organ (Mus musculus [17]): 0.27%
Dose/organ (Mus musculus [18]): 0.05%
Dose/organ (Mus musculus [19]): 6.08%
Dose/organ (Mus musculus [20]): 0.09%
Dose/organ (Mus musculus [21]): 6.32%
Dose/organ (Mus musculus [22]): 0.05%
Dose/organ (Mus musculus [23]): 0.21%
Dose/organ (Mus musculus [24]): 2.88%
Dose/organ (Mus musculus [25]): 0.79%
Dose/organ (Mus musculus [26]): 1.82%
Dose/organ (Mus musculus [27]): 0.16%
SMILES: CN(C)c1ccc(-c2cn3cc(I)ccc3n2)cc1
